ChEMBL document CHEMBL1123566, “Synthesis and cardiac electrophysiological activity of 2- and 3-[(substituted phenyl)alkyl]quinuclidines. Structure-activity relationships” (1987)
“And” between values parts separate entries of the source, which are not always exact repeats. Equal entries are not always repeated.

Key:
Canis familiaris [1] = species on record: Canis familiaris; assay: In vitro electrophysiological evaluation in canine cardiac ventricular muscle reported as maximum % change for functional refractory period (FRP) at 0.1-100 uM concentration range; concentration at which it occurred is 100 uM.; parameters: species or system Canis lupus familiaris, Muscle tissue
Outline: (§1)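 Canine right ventricle and papillary muscle strips in oxygenated Tyrode's solution, fitted with stimulating and recording electrodes. The extra-stimulus conduction-interval method was adapted for in vitro use. FRP and CT were read from a conduction-interval curve before and after various compound concentrations, and expressed as percent change from control. Compounds were taken from 10 mM deionized-water stock into Tyrode's. Each strip was used once as its own control.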

Canis familiaris [2] = species on record: Canis familiaris; assay: In vitro electrophysiological evaluation in canine cardiac ventricular muscle reported as % change for the functional refractory period (FRP) at 10 uM at concentration range of 0.1-100 uM; parameters: species or system Canis lupus familiaris, Muscle tissue; outline: as §1
Canis familiaris [3] = species on record: Canis familiaris; assay: In vitro electrophysiological evaluation in canine cardiac ventricular muscle reported as % change for conduction time(CT) at 10 uM at 0.1-100 uM concentration range; Minimal (<10% decrease or increase in CT).; format: functional, Canis lupus familiaris, Muscle tissue
Canis familiaris [4] = species on record: Canis familiaris; assay: In vitro electrophysiological evaluation in canine cardiac ventricular muscle reported as maximum % change for conduction time(CT) at 0.1-100 uM concentration range; Minimal (<10% decrease or increase in CT).; format: functional, Canis lupus familiaris, Muscle tissue; outline: as §1
Canis familiaris [5] = species on record: Canis familiaris; assay: In vitro electrophysiological evaluation in canine cardiac Purkinje fibres reported as percent change Vmax at 10 uM at concentration range of 0.1-100 uM; Minimal (<10% decrease or increase in V max).; format: functional, organism-based; settings: Canis lupus familiaris, Purkinje fiber
Outline: (§2)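 Canine cardiac Purkinje fibres, intracellular microelectrode recording, paced at a basic cycle length of 1 s. APD95 and Vmax read simultaneously. Compound: 10 mM stock in deionized water, diluted into Tyrode's solution, tested over the stated concentration range. Each fibre used once as its own control. Result is % change from control, given at 10 µM or as the maximum with its concentration. M = <10% decrease or an increase in Vmax.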

Canis familiaris [6] = species on record: Canis familiaris; assay: In vitro electrophysiological evaluation in canine cardiac Purkinje fibres reported as percent change Vmax at 10 uM at concentration range of 1-100 uM; Minimal (<10% decrease or increase in V max).; format: functional; settings: Canis lupus familiaris, Purkinje fiber; outline: as §2
Canis familiaris [7] = species on record: Canis familiaris; assay: In vitro electrophysiological evaluation in canine cardiac Purkinje fibres reported as maximum percent change Vmax concentration range of 1-100 uM; Minimal (<10% decrease or increase in V max).; format: functional; settings: Canis lupus familiaris; Purkinje fiber; outline: as §2
Canis familiaris [8] = species on record: Canis familiaris; assay: In vitro electrophysiological evaluation in canine cardiac Purkinje fibres reported as maximum percent change Vmax concentration range of 0.1-100 uM; Minimal (<10% decrease or increase in V max).; format: functional; settings: Canis lupus familiaris; Purkinje fiber; outline: as §2
Canis familiaris [9] = species on record: Canis familiaris; assay: In vitro electrophysiological evaluation in canine cardiac occurred is 100 uM; format: functional; settings: Canis lupus familiaris; Heart
Canis familiaris [10] = species on record: Canis familiaris; assay: In vitro electrophysiological evaluation in canine cardiac Purkinje fibres reported as % change for action potential duration at 10 uM at 0.1-100 uM concentration range; format: functional, Canis lupus familiaris, Purkinje fiber; outline: as §2
Canis familiaris [11] = species on record: Canis familiaris; assay: In vitro electrophysiological evaluation in canine cardiac Purkinje fibres reported as % change for action potential duration at 10 uM at 1-100 uM concentration range; format: functional, Canis lupus familiaris, Purkinje fiber; outline: as §2
Canis familiaris [12] = species on record: Canis familiaris; assay: In vitro electrophysiological evaluation in canine cardiac Purkinje fibres reported as % change for action potential duration at a concentration of 10 uM; format: functional, Canis lupus familiaris, Purkinje fiber; outline: as §2
Canis familiaris [13] = species on record: Canis familiaris; assay: In vitro electrophysiological activity in canine cardiac occurred is 100 uM; format: functional, Canis lupus familiaris, Heart
Canis familiaris [14] = species on record: Canis familiaris; assay: In vitro electrophysiological evaluation in canine cardiac ventricular muscle reported as maximum % change for conduction time(CT) at 0.1-10 uM concentration range; Minimal (<10% decrease or increase in CT).; format: functional, Canis lupus familiaris, Muscle tissue; outline: as §1
Canis familiaris [15] = species on record: Canis familiaris; assay: In vitro electrophysiological evaluation in canine cardiac ventricular muscle reported as % change for the functional refractory period (FRP) at 10 uM at concentration range of 0.1-10 uM; parameters: species or system Canis lupus familiaris, Muscle tissue; outline: as §1
Canis familiaris [16] = species on record: Canis familiaris; assay: In vitro electrophysiological evaluation in canine cardiac ventricular muscle reported as % change for conduction time(CT) at 10 uM at 0.1-10 uM concentration range; Minimal (<10% decrease or increase in CT).; format: functional, Canis lupus familiaris, Muscle tissue
Canis familiaris [17] = species on record: Canis familiaris; assay: In vitro electrophysiological evaluation in canine cardiac ventricular muscle reported as maximum % change for functional refractory period (FRP) at 0.1-10 uM concentration range; concentration at which it occurred is 10 uM; parameters: species or system Canis lupus familiaris, Muscle tissue; outline: as §1
Canis familiaris [18] = species on record: Canis familiaris; assay: In vitro electrophysiological activity in canine cardiac occurred is 10 uM; format: functional, Canis lupus familiaris, Heart

| Structure (SMILES) | FRP (Canis familiaris [1]) | FRP (Canis familiaris [2]) | CT (Canis familiaris [3]) [%] | CT (Canis familiaris [4]) [%] | Vmax (Canis familiaris [5]) [%] | Vmax (Canis familiaris [6]) [%] | Vmax (Canis familiaris [7]) [%] | Vmax (Canis familiaris [8]) [%] | Vmax (Canis familiaris [9]) [%] | APD (Canis familiaris [10]) [%] | APD95 (Canis familiaris [10]) | APD95 (Canis familiaris [11]) [%] | APD95 (Canis familiaris [12]) [%] | APD95 (Canis familiaris [13]) | CT (Canis familiaris [14]) [%] | FRP (Canis familiaris [15]) [%] | CT (Canis familiaris [16]) [%] | FRP (Canis familiaris [17]) [%] | APD95 (Canis familiaris [18]) [%] |
| --- | --- | --- | --- | --- | --- | --- | --- | --- | --- | --- | --- | --- | --- | --- | --- | --- | --- | --- | --- |
| CS(=O)(=O)Nc1ccc(C(=O)CCC2C(=O)C3CCN2CC3)cc1.Cl (stereo not given) | 32% and 21% and 24% | 18% and 12% and 13% | <10 | <10 | < 10 | < 10 | < 10 | < 10 | -24 | 24 | -1% and 10% | 5 | 16 | 36% and 18% |  |  |  |  |  |
| CC(=O)C(CC1C(=O)C2CCN1CC2)C(=O)c1ccccc1.Cl (stereo not given) |  |  |  |  | < 10 | < 10 |  | < 10 |  |  |  | -5 | -6 | -19% | <10 | 14 | <10 | 20 | -6 |
